{
  "source": "ChEMBL document CHEMBL5331127",
  "about": "“Discovery of ARD-2051 as a Potent and Orally Efficacious Proteolysis Targeting Chimera (PROTAC) Degrader of Androgen Receptor for the Treatment of Advanced Prostate Cancer” (J Med Chem, 2023)",
  "key": {"[1]": {"molecular_target": "T1, Androgen receptor (Homo sapiens) (UniProt P10275)", "T1 sequence (whole entry)": "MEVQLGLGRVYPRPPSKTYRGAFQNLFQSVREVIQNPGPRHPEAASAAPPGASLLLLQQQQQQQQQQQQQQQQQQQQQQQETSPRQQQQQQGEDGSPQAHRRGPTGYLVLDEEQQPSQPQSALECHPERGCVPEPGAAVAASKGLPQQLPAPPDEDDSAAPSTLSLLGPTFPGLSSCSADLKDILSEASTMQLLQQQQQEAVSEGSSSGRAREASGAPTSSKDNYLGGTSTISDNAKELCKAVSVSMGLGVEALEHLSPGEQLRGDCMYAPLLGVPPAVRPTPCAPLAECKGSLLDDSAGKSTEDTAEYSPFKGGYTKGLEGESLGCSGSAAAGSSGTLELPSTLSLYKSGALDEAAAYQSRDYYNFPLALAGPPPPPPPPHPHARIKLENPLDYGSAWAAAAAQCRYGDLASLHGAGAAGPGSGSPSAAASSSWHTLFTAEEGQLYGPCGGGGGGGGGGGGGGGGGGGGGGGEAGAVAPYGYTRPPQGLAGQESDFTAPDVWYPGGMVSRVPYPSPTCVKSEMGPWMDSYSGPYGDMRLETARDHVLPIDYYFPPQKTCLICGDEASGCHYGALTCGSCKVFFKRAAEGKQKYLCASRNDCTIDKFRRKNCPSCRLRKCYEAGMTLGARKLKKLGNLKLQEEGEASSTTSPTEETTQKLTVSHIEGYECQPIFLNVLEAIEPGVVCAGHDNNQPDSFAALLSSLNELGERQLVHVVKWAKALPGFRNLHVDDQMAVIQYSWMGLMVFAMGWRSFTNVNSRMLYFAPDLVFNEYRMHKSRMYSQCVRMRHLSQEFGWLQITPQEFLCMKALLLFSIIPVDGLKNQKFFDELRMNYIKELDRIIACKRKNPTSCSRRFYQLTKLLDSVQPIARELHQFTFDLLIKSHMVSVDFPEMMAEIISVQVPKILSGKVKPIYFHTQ", "assay": "Induction of androgen receptor degradation in human VCaP cells at 1 uM after 24 hrs by Western blotting analysis relative to control", "assay_type": "cell-based", "how_it_was_run": "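VCaP cells treated for 24 h at 10, 100 or 1000 nM. AR protein measured by Western blotting.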"}, "[2]": {"assay": "Drug concentration in ICR mouse plasma at 10 mg/kg, po measured after 3 hrs", "assay_type": "ADME, organism-based", "how_it_was_run": "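Mice given a single 10 mg/kg dose by oral gavage, 3 mice per time point. Plasma drug levels measured at 1, 3, 6 and 24 h; mean ± SD reported.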"}, "[3]": {"molecular_target": "T2, Androgen receptor (Homo sapiens, UniProt P10275)", "T2 sequence (P10275 whole entry)": "T1 sequence (whole entry)", "assay": "Induction of androgen receptor degradation in human VCaP cells incubated for 24 hrs by Western blot analysis", "assay_type": "cell-based"}, "[4]": {"system": "VCaP", "assay": "Induction of androgen receptor degradation in human VCaP cells at 100 nM pretreated with ARi-12 for 2 hrs followed by compound addition and 3 hrs by Western blot analysis", "assay_type": "functional, cell-based", "conditions": "time 5.0 hrs", "how_it_was_run": "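LNCaP or VCaP cells pretreated 2 h with DMSO, ARi-12 (10 μM), thalidomide (10 μM), MG-132 (3 μM) or MLN4924 (0.5 μM), then given degrader at 100 nM for 3 h. AR measured by Western blot with GAPDH as loading control.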"}, "[5]": {"assay": "Downregulation of KLK3 gene expression in human LNCaP cells at 10 nM incubated for 24 hrs by qRT-PCR analysis", "assay_type": "functional", "how_it_was_run": "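LNCaP cells (RPMI 1640) or VCaP cells (DMEM Glutamax), both with 10% FBS, treated for 24 h. KLK3 mRNA measured by qRT-PCR and calculated by the comparative CT method against GAPDH and vehicle.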"}, "[6]": {"assay": "Metabolic stability in monkey liver microsomes assessed as half life at 1 uM measured upto 45 mins in presence of NADPH by LC-MS/MS analysis", "assay_type": "ADME, Macaca mulatta, Microsome", "conditions": "rhesus monkey, 0.75 h", "how_it_was_run": "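Pooled liver microsomes from each species: 1 μM compound with 0.5 mg/mL microsomes and 1.7 mM NADPH in 0.1 M K-phosphate, pH 7.4, 5 mM MgCl2, 37 °C. Sampled at 0, 5, 10, 15, 30 and 45 min with cold ACN quench. No-NADPH incubation as negative control; ketanserin as positive control. LC-MS/MS; half-life from ln(remaining) versus time.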"}, "[7]": {"assay": "Metabolic stability in rat hepatocytes assessed as half life at 1 uM measured upto 120 mins in presence of NADPH by LC-MS/MS analysis", "assay_type": "ADME, cell-based, Hepatocyte", "conditions": "2 h"}, "[8]": {"assay": "Metabolic stability in human hepatocytes assessed as half life at 1 uM measured upto 120 mins in presence of NADPH by LC-MS/MS analysis", "assay_type": "ADME, cell-based, Hepatocyte", "conditions": "2 h"}, "[9]": {"assay": "Metabolic stability in mouse plasma assessed as half life at 1 uM measured upto 120 mins by LC-MS/MS analysis", "assay_type": "ADME, cell-free", "conditions": "2 h", "how_it_was_run": "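Compound at 1 μM final in pre-warmed plasma of each species, 37 °C for up to 2 h. ACN/IS quench at 0, 5, 15, 30, 60 and 120 min; LC/MS. Procaine as reference (benfluorex for rat). t1/2 = 0.693/slope of ln(fraction remaining) versus time.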"}, "[10]": {"assay": "Plasma protein binding in mouse at 1 uM after 5 hrs by equilibrium dialysis based LC-MS/MS analysis", "assay_type": "ADME, cell-free", "how_it_was_run": "(§1)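 Equilibrium dialysis of pooled plasma of each species spiked at 1 μM against 0.1 M sodium phosphate, pH 7.4. 5 h at 37 °C with shaking at 60 rpm. Both sides matrix-matched, ACN/IS quench, LC/MS. % bound = 100 − (buffer/plasma peak-area ratio × 100); recovery also calculated. Warfarin as reference.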"}, "[11]": {"assay": "Plasma protein binding in rat at 1 uM after 5 hrs by equilibrium dialysis based LC-MS/MS analysis", "assay_type": "ADME, cell-free", "how_it_was_run": "as §1"}, "[12]": {"assay": "Plasma protein binding in dog at 1 uM after 5 hrs by equilibrium dialysis based LC-MS/MS analysis", "assay_type": "ADME, cell-free, Canis lupus familiaris", "how_it_was_run": "as §1"}, "[13]": {"assay": "Plasma protein binding in human at 1 uM after 5 hrs by equilibrium dialysis based LC-MS/MS analysis", "assay_type": "ADME, cell-free", "how_it_was_run": "as §1"}, "[14]": {"assay": "Half life in Beagle dog at 1 mg/kg, iv measured upto 24 hrs by LC-MS/MS analysis", "assay_type": "ADME, organism-based, Canis lupus familiaris", "conditions": "in vivo", "how_it_was_run": "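Male ICR mice (2 mg/kg), male SD rats (1 mg/kg) or male Beagle dogs (1 mg/kg) given a single intravenous dose in 10% PEG400 + 90% PBS adjusted to pH 8.0 with NaOH.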"}, "[15]": {"assay": "Volume of distribution at steady state in Sprague-Dawley rat at 1 mg/kg, iv measured upto 24 hrs by LC-MS/MS analysis", "assay_type": "ADME, organism-based", "conditions": "in vivo"}, "[16]": {"system": "Mus musculus", "assay": "In vivo induction of androgen receptor degradation in human VCaP cells xenografted in CB17 SCID mouse assessed as reduction in TMPRSS2 mRNA level at 12.5 mg/kg, po measured after 6 to 24 hrs by qRT-PCR analysis", "assay_type": "functional, organism-based", "conditions": "time 6-24 hrs"}, "[17]": {"system": "VCaP", "assay": "Antitumor activity against human VCaP cells xenografted in CB17 SCID mouse assessed as tumor growth inhibition at 7.5 mg/kg, po administered for 21 days", "assay_type": "functional", "conditions": "504 h, time 21 day, read-out: TGI", "how_it_was_run": "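SCID mice bearing VCaP xenografts dosed by oral gavage once daily for 21 days at 3.75, 7.5, 12.5 or 25 mg/kg. Tumour growth inhibition calculated against vehicle-treated mice at the end of treatment; body weight monitored.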"}},
  "note": "The source made the active and inactive calls. The rule behind the calls is not given here.",
  "data": [
    {"smiles": "C[C@H]1CC2(CCN(c3ccc(C(=O)N4CCN(C5CN(c6ccc7c(c6)C(=O)N(C6CCC(=O)NC6=O)C7=O)C5)CC4)cc3)CC2)CN1c1ccc(C#N)c(Cl)c1", "note": "(some centres not stated)", "values": [
      {"measurement": "Activity", "setting": "[1]", "result": "> 95", "unit": "%"},
      {"measurement": "concentration at 3 h", "setting": "[2]", "result": 664, "unit": "ng/mL"},
      {"measurement": "EC50", "setting": "[3]", "result": 0.6, "unit": "nM"},
      {"measurement": "Activity", "setting": "[4]", "result": "inactive"},
      {"measurement": "Activity", "setting": "[5]", "result": 79, "unit": "%"},
      {"measurement": "t1/2", "setting": "[6]", "result": "> 1", "unit": "h"},
      {"measurement": "t1/2", "setting": "[7]", "result": "> 2", "unit": "h"},
      {"measurement": "t1/2", "setting": "[8]", "result": "> 2", "unit": "h"},
      {"measurement": "t1/2", "setting": "[9]", "result": "> 2", "unit": "h"},
      {"measurement": "PPB", "setting": "[10]", "result": 99.2, "unit": "%"},
      {"measurement": "PPB", "setting": "[11]", "result": 99.1, "unit": "%"},
      {"measurement": "PPB", "setting": "[12]", "result": 99.3, "unit": "%"},
      {"measurement": "PPB", "setting": "[13]", "result": 99.1, "unit": "%"},
      {"measurement": "t1/2", "setting": "[14]", "result": 8.9, "unit": "h"},
      {"measurement": "Vdss", "setting": "[15]", "result": 1.3, "unit": "L/kg"},
      {"measurement": "Activity", "setting": "[16]", "result": "Active"},
      {"measurement": "inhibition in vivo at 7.5 mg/kg", "setting": "[17]", "result": 71, "unit": "%"}
    ]}
  ]
}
